Measurements reported in ChEMBL document CHEMBL4038340, “Development of Novel Peptide-Based Michael Acceptors Targeting Rhodesain and Falcipain-2 for the Treatment of Neglected Tropical Diseases (NTDs)” (J Med Chem, 2017).
Activity calls are given as the source filed them. The calls are words filed in the database; no cut-off is given here.

Legend:
[1] = system: Plasmodium falciparum; assay: Antiparasitic activity against Plasmodium falciparum W2 after 48 hrs by YOYO-1 probe-based flow cytometry; format: functional; conditions: W2, 48 h
[2] = biological target: Rhodesain (Trypanosoma brucei rhodesiense, UniProt Q95PM0); assay: Inhibition of recombinant Trypanosoma brucei rhodesiense rhodesain expressed in Pichia pastoris using Cbz-Phe-Arg-AMC as substrate after 30 min by fluorescence assay
Chain of Rhodesain (Q95PM0 whole entry): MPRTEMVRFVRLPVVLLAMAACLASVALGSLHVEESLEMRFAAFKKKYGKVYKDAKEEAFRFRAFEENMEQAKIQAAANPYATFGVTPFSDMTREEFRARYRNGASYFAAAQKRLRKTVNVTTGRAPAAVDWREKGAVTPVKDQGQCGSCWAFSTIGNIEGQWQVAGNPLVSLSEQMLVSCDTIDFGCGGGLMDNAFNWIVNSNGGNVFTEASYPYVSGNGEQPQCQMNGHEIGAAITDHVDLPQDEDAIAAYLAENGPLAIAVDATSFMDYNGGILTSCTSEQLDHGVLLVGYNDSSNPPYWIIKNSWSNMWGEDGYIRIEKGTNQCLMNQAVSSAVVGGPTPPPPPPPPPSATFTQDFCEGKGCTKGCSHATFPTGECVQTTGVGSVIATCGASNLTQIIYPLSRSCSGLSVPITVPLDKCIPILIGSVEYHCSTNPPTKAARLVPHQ
Method in brief: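 Recombinant rhodesain with fluorogenic Cbz-Phe-Arg-AMC substrate. Compounds were first screened at a fixed 50 µM, with DMSO as negative control and an irreversible clan CA cysteine-protease inhibitor as positive control. Continuous assays at seven inhibitor concentrations, from minimally to fully inhibitory, gave kinac (min-1) and Ki, with k2nd = kinac/Ki (M-1 min-1).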

[3] = biological target: Rhodesain (Trypanosoma brucei rhodesiense) (UniProt Q95PM0); assay: Inhibition of recombinant Trypanosoma brucei rhodesiense rhodesain expressed in Pichia pastoris assessed as first order rate constant using Cbz-Phe-Arg-AMC as substrate after 30 mins by fluorescence assay
Chain of Rhodesain (Trypanosoma brucei rhodesiense) (Q95PM0 1-450): as the sequence (Q95PM0 whole entry) above
Method in brief: (§1)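 Recombinant rhodesain with fluorogenic substrate Cbz-Phe-Arg-AMC. Preliminary screen at a fixed inhibitor concentration of 50 µM. Equal volume of DMSO served as negative control and E-64 as irreversible positive control. Active compounds went on to continuous assays at seven concentrations, from minimally to fully inhibitory, giving kinac (min-1), Ki (nM) and k2nd = kinac/Ki (M-1 min-1).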

[4] = biological target: T1, Procathepsin L (Homo sapiens, UniProt P07711); assay: Inhibition of human cathepsin L assessed as first order rate constant using Cbz-Phe-Arg-AMC as substrate after 10 mins by fluorescence assay
Target sequence in this assay (P07711 114-333 limits assumed): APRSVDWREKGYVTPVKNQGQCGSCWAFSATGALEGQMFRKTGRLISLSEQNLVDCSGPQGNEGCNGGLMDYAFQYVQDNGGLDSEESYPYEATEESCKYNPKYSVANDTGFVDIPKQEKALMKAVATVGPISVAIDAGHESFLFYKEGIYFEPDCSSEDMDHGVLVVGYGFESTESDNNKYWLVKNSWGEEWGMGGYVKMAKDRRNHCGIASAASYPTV

[5] = biological target: T1, Procathepsin L; assay: Inhibition of human cathepsin L using Cbz-Phe-Arg-AMC as substrate after 10 mins by fluorescence assay
Target sequence in this assay (P07711 whole entry): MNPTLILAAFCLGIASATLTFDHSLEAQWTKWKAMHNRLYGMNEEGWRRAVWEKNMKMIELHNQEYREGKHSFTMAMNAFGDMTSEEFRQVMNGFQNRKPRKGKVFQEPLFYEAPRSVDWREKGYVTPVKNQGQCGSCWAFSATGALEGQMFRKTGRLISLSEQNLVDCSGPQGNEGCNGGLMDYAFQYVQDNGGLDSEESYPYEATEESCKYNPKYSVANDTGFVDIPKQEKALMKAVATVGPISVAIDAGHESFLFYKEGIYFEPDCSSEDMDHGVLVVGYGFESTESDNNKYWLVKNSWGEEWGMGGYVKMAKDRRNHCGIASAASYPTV

[6] = biological target: Rhodesain (Trypanosoma brucei rhodesiense) (UniProt Q95PM0); assay: Inhibition of recombinant Trypanosoma brucei rhodesiense rhodesain expressed in Pichia pastoris assessed as second order rate constant using Cbz-Phe-Arg-AMC as substrate after 30 mins by fluorescence assay; method in brief: as §1
[7] = biological target: T1, Procathepsin L; assay: Inhibition of human cathepsin L assessed as second order rate constant using Cbz-Phe-Arg-AMC as substrate after 10 mins by fluorescence assay
Target sequence in this assay (P07711 114-333 limits assumed): as the sequence (P07711 114-333 limits assumed) above

[8] = biological target: T2, Falcipain 2 (Plasmodium falciparum, UniProt Q9N6S8); assay: Inhibition of recombinant Plasmodium falciparum falcipain-2 expressed in Escherichia coli M15(pREP4) using Cbz-Phe-Arg-AMC as substrate by fluorescence assay
T2 sequence (Q9N6S8 whole entry): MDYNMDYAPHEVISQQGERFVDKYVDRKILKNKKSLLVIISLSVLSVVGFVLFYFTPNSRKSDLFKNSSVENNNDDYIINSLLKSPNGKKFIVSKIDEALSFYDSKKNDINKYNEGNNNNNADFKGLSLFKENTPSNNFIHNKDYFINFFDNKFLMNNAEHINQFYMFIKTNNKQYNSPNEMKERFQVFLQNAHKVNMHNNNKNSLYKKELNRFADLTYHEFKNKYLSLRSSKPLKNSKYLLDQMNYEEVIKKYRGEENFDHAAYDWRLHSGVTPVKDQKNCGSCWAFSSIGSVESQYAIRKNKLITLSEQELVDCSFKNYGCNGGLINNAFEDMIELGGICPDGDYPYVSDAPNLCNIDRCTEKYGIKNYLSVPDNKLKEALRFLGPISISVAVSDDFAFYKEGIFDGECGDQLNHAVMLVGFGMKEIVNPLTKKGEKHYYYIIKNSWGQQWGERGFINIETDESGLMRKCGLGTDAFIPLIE

[9] = system: Trypanosoma brucei brucei; assay: Antiparasitic activity against bloodstream form of Trypanosoma brucei brucei 449 after 24 hrs by ATPlite assay; format: functional; conditions: Trypanosoma brucei, 449, 24 h
[10] = system: Trypanosoma brucei brucei; assay: Antiparasitic activity against bloodstream form of Trypanosoma brucei brucei 449 after 48 hrs by ATPlite assay; format: functional; conditions: Trypanosoma brucei, 449, 48 h
[11] = Cytotoxicity against human HeLa cells assessed as decrease in cell viability after 48 hrs by MTT assay; format: cell-based
[12] = Selectivity index, ratio of CC50 for human HeLa cells to EC50 for Trypanosoma brucei brucei 449 for 48 hrs; format: toxicity, cell-based; conditions: read-out: Ratio CC50/EC50
[13] = biological target: Rhodesain (Trypanosoma brucei rhodesiense) (UniProt Q95PM0); assay: Inhibition of recombinant Trypanosoma brucei rhodesiense rhodesain expressed in Pichia pastoris using Cbz-Phe-Arg-AMC as substrate at 50 uM after 30 mins by fluorescence assay; method in brief: as §1

SMILES	EC50 [1] [nM]	Ki [2] [nM]	Kinact [3] [min⁻¹]	Kinact [4] [min⁻¹]	Ki [5] [nM]	K [6] [×10³ /M/min]	K [7] [×10³ /M/min]	IC50 [8] [nM]	EC50 [9] [nM]	EC50 [10] [nM]	CC50 at 48 h [11] [nM]	selectivity ratio at 48 h [12]	inhibition [13]
N#C/C=C/[C@H](CCc1ccccc1)NC(=O)[C@H](Cc1ccccc1)NC(=O)OCc1ccccc1	> 10000	46	0.0005	0.0022	240	12	9.3	> 50000	–	–	–	–	–
CC(C)C[C@H](NC(=O)OCc1ccc([N+](=O)[O-])cc1)C(=O)N[C@H](/C=C/S(=O)(=O)c1ccccc1)CCc1ccccc1	2310	14	0.0043	0.005	250	304	22	1320	–	–	–	–	–
CCN(CC)CCCC(C)Nc1ccnc2cc(Cl)ccc12 (stereo not given) [CHLOROQUINE]	57	–	–	–	–	–	–	–	–	–	–	–	–
COC(=O)/C=C/[C@H](CCc1ccccc1)NC(=O)[C@H](CC(C)C)NC(=O)OCc1ccc([N+](=O)[O-])cc1	3970	17	0.0023	0.0014	41	152	35	9630	–	–	–	–	–
COC(=O)/C=C/[C@H](CCc1ccccc1)NC(=O)[C@H](Cc1ccccc1)NC(=O)OCc1ccc([N+](=O)[O-])cc1	> 10000	3.6	0.0012	0.0016	25	347	64	> 50000	97200	–	–	–	–
O=C(N[C@@H](Cc1ccccc1)C(=O)N[C@H](/C=C/S(=O)(=O)c1ccccc1)CCc1ccccc1)OCc1ccc([N+](=O)[O-])cc1	> 10000	7.2	0.0024	0.003	45	334	65	> 50000	5480	4070	–	–	–
O=C(N[C@@H](Cc1ccccc1)C(=O)N[C@H](/C=C/S(=O)(=O)c1ccccc1)CCc1ccccc1)OCc1ccccc1	> 10000	5	0.0033	0.0014	290	663	4.4	7330	23700	18500	–	–	–
CC(C)C[C@H](NC(=O)[C@H]1O[C@@H]1C(=O)O)C(=O)NCCCCN=C(N)N [E-64]	–	35	0.009	0.0032	30	261	110	250	–	–	–	–	–
CC(=O)/C=C/[C@H](CCc1ccccc1)NC(=O)[C@H](CC(C)C)NC(=O)OCc1ccccc1	3160	0.5	0.0016	0.0013	110	3800	13	250	3850	3200	9580	3	–
CC(C)C[C@H](NC(=O)OCc1ccccc1)C(=O)N[C@H](/C=C/C#N)CCc1ccccc1	> 10000	53	0.001	0.0012	330	19	3.8	> 50000	–	–	–	–	–
CC(=O)/C=C/[C@H](CCc1ccccc1)NC(=O)[C@H](CC(C)C)NC(=O)OCc1ccc([N+](=O)[O-])cc1	2740	0.9	0.0027	0.0026	3.5	2970	739	110	3230	2480	8200	3.3	–
CC(C)C[C@H](NC(=O)OCc1ccc([N+](=O)[O-])cc1)C(=O)N[C@H](/C=C/C#N)CCc1ccccc1	> 10000	–	–	–	–	–	–	> 50000	–	–	–	–	inactive
N#C/C=C/[C@H](CCc1ccccc1)NC(=O)[C@H](Cc1ccccc1)NC(=O)OCc1ccc([N+](=O)[O-])cc1	> 10000	1740	0.0004	–	–	0.26	–	> 50000	–	–	–	–	–
N=C(NCCCCCCNC(=N)NC(=N)Nc1ccc(Cl)cc1)NC(=N)Nc1ccc(Cl)cc1 [CHLORHEXIDINE]	–	–	–	–	–	–	–	–	670	530	–	–	–
COC(=O)/C=C/[C@H](CCc1ccccc1)NC(=O)[C@H](CC(C)C)NC(=O)OCc1ccccc1	4400	7.5	0.0038	0.0032	40	509	81	9530	6080	5020	–	–	–
COC(=O)/C=C/[C@H](CCc1ccccc1)NC(=O)[C@H](Cc1ccccc1)NC(=O)OCc1ccccc1	> 10000	2	0.0018	0.004	27	919	153	> 50000	12900	8280	–	–	–
CC(C)C[C@H](NC(=O)OCc1ccccc1)C(=O)N[C@H](/C=C/S(=O)(=O)c1ccccc1)CCc1ccccc1	1530	9.1	0.0028	0.0009	0.61	342	1570	780	2500	2620	12200	4.6	–
CC(=O)/C=C/[C@H](CCc1ccccc1)NC(=O)[C@H](Cc1ccccc1)NC(=O)OCc1ccc([N+](=O)[O-])cc1	7180	0.074	0.0017	0.0016	2.2	24400	737	780	6050	4980	–	–	–
